# Results taken from ChEMBL document CHEMBL2380292, “Discovery of SAR184841, a potent and long-lasting inhibitor of 11β-hydroxysteroid dehydrogenase type 1, active in a physiopathological animal model of T2D” (Bioorg Med Chem Lett, 2013).
# Key:
# Mus musculus [1] = assay: Antidiabetic activity in diet induced obese C57Bl/6J mouse assessed as plasma insulin level at 3 mg/kg, po qd administered for 4 weeks (reference value: 3.6 +/- 0.2 ng/mL); format: functional
# Mus musculus [2] = assay: Antidiabetic activity in diet induced obese C57Bl/6J mouse assessed as plasma glucose level at 3 mg/kg, po qd administered for 4 weeks (reference value: 297 +/- 15 mg/dL); format: functional
# Mus musculus [3] = assay: Antidiabetic activity in diet induced obese C57Bl/6J mouse assessed as plasma glucose level at 1 mg/kg, po qd administered for 4 weeks (reference value: 297 +/- 15 mg/dL); format: functional
# Mus musculus [4] = assay: Inhibition of 11beta-HSD1 in mouse adipose tissue at 3 mg/kg, po after 24 hrs; format: functional
# Procedure, shortened: (§1)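 Pharmacodynamic study in mice: single oral 3 mg/kg dose, with liver and fat 11β-HSD1 activity followed over 24 h post-dosing.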
# Mus musculus [5] = assay: Inhibition of 11beta-HSD1 in mouse liver at 3 mg/kg, po after 24 hrs; format: functional; procedure, shortened: as §1
# [6] = Permeability across human Caco2 cells; format: ADME, cell-based; details: Caco-2, read-out: permeability
# Procedure, shortened: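 Permeability was measured with the compound alone and in the presence of the P-gp inhibitor elacridar, and expressed in 10^-7 cm/s.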
# [7] = Volume of distribution at steady state in rat at 3 mg/kg, iv and 10 mg/kg, po; format: ADME, organism-based; details: in vivo, read-out: Vdss
# [8] = AUC (0 to infinity) in rat plasma at 10 mg/kg, po; format: ADME, organism-based; parameters: time infinity, dose 10 mg/kg, route oral
# [9] = Cmax in rat plasma at 10 mg/kg, po; format: ADME, organism-based; parameters: dose 10 mg/kg, route oral
# Xenopus laevis = organism: Xenopus laevis; assay: Toxicity in Xenopus laevis by teratogenicity assay; format: organism-based; details: in vivo
# Salmonella typhimurium = assay: Genotoxicity in Salmonella typhimurium by Ames test; format: toxicity, organism-based; details: salmonella enterica subsp. enterica serovar typhimurium
# Liver microsomes = assay: Metabolic stability in rat liver microsomes; format: ADME, Microsome
# [10] = biological target: T1, 11-beta-hydroxysteroid dehydrogenase type 2 (Homo sapiens, UniProt P80365); assay: Inhibition of human 11beta-HSD2
# T1 sequence (P80365 whole entry): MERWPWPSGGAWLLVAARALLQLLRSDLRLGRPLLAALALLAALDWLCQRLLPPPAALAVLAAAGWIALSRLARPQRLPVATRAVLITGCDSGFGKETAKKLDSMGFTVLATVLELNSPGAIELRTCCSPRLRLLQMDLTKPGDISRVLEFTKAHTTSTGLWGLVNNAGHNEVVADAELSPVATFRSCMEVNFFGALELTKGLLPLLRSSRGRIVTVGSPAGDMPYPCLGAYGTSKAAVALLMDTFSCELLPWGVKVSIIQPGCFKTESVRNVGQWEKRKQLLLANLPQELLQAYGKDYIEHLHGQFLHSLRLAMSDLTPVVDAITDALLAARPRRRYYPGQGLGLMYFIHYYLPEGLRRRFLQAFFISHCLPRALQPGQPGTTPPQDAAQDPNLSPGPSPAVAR
# [11] = biological target: 11-beta-hydroxysteroid dehydrogenase 1 (Homo sapiens, UniProt P28845); assay: Inhibition of human recombinant 11beta-HSD1 by scintillation proximity assay
# [12] = Induction of cytochrome P450 (unknown origin); format: ADME; details: human
# Mus musculus [13] = assay: Ex vivo inhibition of 11beta-HSD1 in C57Bl/6J mouse subcutaneous fat at 3 mg/kg, po after 16 hrs; format: functional
# Procedure, shortened: (§2)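 Mice given a single oral dose as a suspension in Tween 80/0.6% methylcellulose (0.5/99.5, v/v) at 10 mL/kg. At 2 h or 16 h post-dose, animals were killed by cervical dislocation and 50 mg liver and 200 mg subcutaneous fat were taken for 11β-HSD1 activity. Reactions were stopped with HCl 1 N/methanol (1/1). 3H-cortisone and 3H-cortisol were quantified by HPLC with flow scintillation detection.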
# Mus musculus [14] = assay: Ex vivo inhibition of 11beta-HSD1 in C57Bl/6J mouse liver at 3 mg/kg, po after 16 hrs; format: functional; procedure, shortened: as §2
# Mus musculus [15] = organism: Mus musculus; assay: Toxicity in C57Bl/6J mouse assessed as HPA axis biomarker modification; format: organism-based; details: in vivo
# Mus musculus [16] = assay: Hepatotoxicity in C57Bl/6J mouse assessed as alteration of liver function biomarkers at 1 to 10 mg/kg, po after 4 weeks; format: toxicity, organism-based; parameters: dose 1-10 mg/kg, route oral; details: in vivo, 672 h
# [17] = Plasma concentration in C57Bl/6J mouse at 10 mg/kg, po 22 hrs post last dose; format: ADME, organism-based; parameters: dose 10 mg/kg, route oral
# Procedure, shortened: (§3)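 C57Bl/6J mice, 20 weeks old, kept on a high-fat/high-fructose diet (diet-induced obese), were dosed orally once daily for 4 weeks at 1, 3 or 10 mg/kg/day in methylcellulose-Tween 80 vehicle. Lean and obese vehicle-treated controls were included, with n = 9–10 per group. Food intake and body weight were followed. Plasma drug levels were taken at study end, about 22 h after the last dose.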
# [18] = Plasma concentration in C57Bl/6J mouse at 3 mg/kg, po 22 hrs post last dose; format: ADME, organism-based; parameters: dose 3 mg/kg, route oral; procedure, shortened: as §3
# Mus musculus [19] = assay: Antidiabetic activity in diet induced obese C57Bl/6J mouse assessed as increase of glucose tolerance at 10 mg/kg, po after 3 weeks by oral glucose tolerance test; format: functional
# Mus musculus [20] = assay: Antidiabetic activity in po dosed C57Bl/6J mouse assessed as reduction in plasma glucose level administered for 4 weeks; format: functional, organism-based
# Mus musculus [21] = assay: Antidiabetic activity in diet induced obese C57Bl/6J mouse assessed as liver triglyceride level at 10 mg/kg, po qd administered for 4 weeks (reference value: 210.5 +/- 15.4 mg/g); format: functional
# Mus musculus [22] = assay: Antidiabetic activity in diet induced obese C57Bl/6J mouse assessed as liver triglyceride level at 1 mg/kg, po qd administered for 4 weeks (reference value: 210.5 +/- 15.4 mg/g); format: functional
# Mus musculus [23] = assay: Antidiabetic activity in diet induced obese C57Bl/6J mouse assessed as plasma cholesterol level at 10 mg/kg, po qd administered for 4 weeks (reference value: 154.3 +/- 8.6 mg/dL); format: functional
# Mus musculus [24] = assay: Antidiabetic activity in diet induced obese C57Bl/6J mouse assessed as plasma cholesterol level at 3 mg/kg, po qd administered for 4 weeks (reference value: 154.3 +/- 8.6 mg/dL); format: functional
# Mus musculus [25] = assay: Antidiabetic activity in diet induced obese C57Bl/6J mouse assessed as plasma cholesterol level at 1 mg/kg, po qd administered for 4 weeks (reference value: 154.3 +/- 8.6 mg/dL); format: functional
# Mus musculus [26] = assay: Antidiabetic activity in diet induced obese C57Bl/6J mouse assessed as plasma triglyceride level at 10 mg/kg, po qd administered for 4 weeks (reference value: 36.2 +/- 2.1 […]); format: functional
# Mus musculus [27] = assay: Antidiabetic activity in diet induced obese C57Bl/6J mouse assessed as plasma triglyceride level at 1 mg/kg, po qd administered for 4 weeks (reference value: 36.2 +/- 2.1 […]); format: functional
# Mus musculus [28] = assay: Antidiabetic activity in diet induced obese C57Bl/6J mouse assessed as plasma leptin level at 1 mg/kg, po qd administered for 4 weeks (reference value: 22.5 +/- 2.4 ng/mL); format: functional
# in vivo [29] = details: rat, brain, po, 10 mg/kg
# in vivo [30] = details: rat, adipose tissue, po, 10 mg/kg
# Sequence of 11-beta-hydroxysteroid dehydrogenase 1 (P28845 whole entry): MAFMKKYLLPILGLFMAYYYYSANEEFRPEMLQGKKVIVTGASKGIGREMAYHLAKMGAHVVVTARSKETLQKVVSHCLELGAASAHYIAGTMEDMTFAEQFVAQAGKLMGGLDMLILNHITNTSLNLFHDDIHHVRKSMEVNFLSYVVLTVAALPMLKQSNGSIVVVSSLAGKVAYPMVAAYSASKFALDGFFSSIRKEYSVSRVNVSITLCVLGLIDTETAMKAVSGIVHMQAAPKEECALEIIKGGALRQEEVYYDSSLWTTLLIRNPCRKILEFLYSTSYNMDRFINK
smiles,measurement,setting,value
CC(C)(C)N1CCN(c2ccc(N3CCN(C(=O)N[C@H]4C5CC6CC4C[C@](C(N)=O)(C6)C5)c4ccccc43)nc2)CC1,Activity,Mus musculus [1],2.3 ng/mL
same,Activity,Mus musculus [2],251 mg/dL
same,Activity,Mus musculus [3],263 mg/dL
same,inhibition in vivo at 3 mg/kg,Mus musculus [4],40%
same,inhibition in vivo at 3 mg/kg,Mus musculus [5],60%
same,Papp,[6],0.3 ×10⁻⁶ cm/s
same,Vd,[7],14 L/kg
same,AUC(0-inf),[8],580 ng·h/mL
same,Cmax,[9],556 ng/mL
same,Activity,Xenopus laevis,Non-toxic
same,Activity,Salmonella typhimurium,Non-toxic
same,Stability,Liver microsomes,15%
same,IC50,[10],4000 nM
same,IC50,[11],4 nM
same,Activity,[12],Not Active
same,inhibition in vivo at 3 mg/kg,Mus musculus [13],> 50%
same,inhibition in vivo at 3 mg/kg,Mus musculus [14],> 50%
same,Activity,Mus musculus [15],Non-toxic
same,Activity,Mus musculus [16],Non-toxic
same,concentration at 22 h,[17],2.6 nM
same,concentration at 22 h,[18],3.8 nM
same,Activity,Mus musculus [19],-23%
same,Activity,Mus musculus [20],Dose-dependent effect
same,Activity,Mus musculus [21],129.1 mg/g
same,Activity,Mus musculus [22],167.4 mg/g
same,Activity,Mus musculus [23],123.6 mg/dL
same,Activity,Mus musculus [24],125.1 mg/dL
same,Activity,Mus musculus [25],127.7 mg/dL
same,Activity,Mus musculus [26],35 mg/mL
same,Activity,Mus musculus [27],33.8 mg/mL
same,Activity,Mus musculus [28],14.9 ng/mL
same,Kp,in vivo [29],0.14
same,Kp,in vivo [30],2.2
